Most compounds without a hit are left out; they make up all but 4.1% or so of the library.
RGS4 act: potentiators or activators of RGS4; HEK293 M3R/inducible RGS4, carbachol calcium flux Fluo4; hits give low values; B-score at 10 µM; hit rate 0.92% among 310,000; AID 463111;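 active = B-score of the integrated calcium signal more than 4 SD below the library mean, with starting fluorescence not abnormally high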;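 also: negative B-score means reduced calcium response which marks RGS4 activation or potentiation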
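Assay system: Inducible-RGS4 HEK293 cells carrying M3 receptor | Schedule: Compound preincubation 20 min at room temperature before agonist | Signal: Kinetic calcium fluorescence imaging with Fluo4-AM dye, 2 µM | Read-out basis: B score from integrated fluorescence ratio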
MrgX1 antag: blocks BAM8-22 activation of human MrgX1 receptor; Q96LB2; MRGX1-HEK293 calcium flux, Fluo-4, BAM8-22 antagonism; hits give low values; B-score at 10 µM; hit rate 1.3% among 310,000; AID 588676;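 active = calcium-response B-score plate-corrected more than 3 library SD below zero, starting fluorescence within 5 deviations, no agonist response on first addition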;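 also: peak minus trough fluorescence over baseline after final BAM8-22 challenge near maximal dose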
Target sequence (Q96LB2 whole entry, looked up): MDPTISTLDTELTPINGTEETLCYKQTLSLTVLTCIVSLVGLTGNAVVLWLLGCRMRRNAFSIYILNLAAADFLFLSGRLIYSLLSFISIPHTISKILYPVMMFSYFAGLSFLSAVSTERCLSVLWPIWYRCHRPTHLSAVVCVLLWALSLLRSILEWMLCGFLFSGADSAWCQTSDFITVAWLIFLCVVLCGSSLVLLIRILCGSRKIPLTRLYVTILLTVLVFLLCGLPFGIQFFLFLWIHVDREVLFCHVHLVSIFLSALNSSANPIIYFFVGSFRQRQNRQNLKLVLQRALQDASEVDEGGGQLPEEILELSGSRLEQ
MrgX1 ag: activates human MrgX1 receptor signaling. Q96LB2. MrgX1-HEK293 cells, Fluo-4 calcium fluorescence, agonist mode; hits give high values. B-score at 10 µM. hit rate 0.44% among 310,000. AID 588627;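 active = calcium response B-score plate-corrected fluorescence ratio at least 3 library SD, with starting fluorescence B-score inside 5 SD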
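Material – MrgX1-expressing HEK293 cells · Input – 15,000 cells seeded per well · Dosing – compound as first of three additions · Times – overnight seeding, then 1 h dark dye loading · Measured by – kinetic Fluo-4 NW fluorescence of intracellular calcium · Read-out – B-scored fluorescence response ratio · Benchmarks – positive and negative control wells on each plate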
MrgX1 allo act: allosterically activates human MrgX1 receptor signaling | B-score at 10 µM | MrgX1-HEK293, Fluo-4 calcium flux, FDSS; hits give high values | Q96LB2 | AID 588675 | hit rate 0.63% among 310,000;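 active = plate-corrected calcium response at least 3 library SD above typical, normal starting fluorescence, not activating the receptor alone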;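 also: compound read alongside a low EC10 to EC30 dose of BAM8-22 agonist; peak minus trough fluorescence over baseline measured at the second addition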
RGS4 block: inhibitors of human RGS4; P49798; HEK293 M3R/RGS4 inducible, Fluo-4 calcium flux; hits give high values; triggered by carbachol at its EC20; B-score at 10 µM; hit rate 0.45% among 310,000;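 active = B-score, a plate-corrected calcium signal, over three deviations above library mean, with baseline fluorescence within five deviations of library mean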;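 also: RGS4 expression induced by doxycycline in cells with stable M3 receptor; B-score is computed from the integrated fluorescence ratio over baseline after carbachol; higher B-score means a larger calcium signal and so more RGS4 inhibition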
Kir21 inh: inhibitors of mouse Kir2.1 inward-rectifier potassium channel; P35561; HEK293-Kir2.1, FluxOR thallium flux fluorescence; hits give low values; B-score at 10 µM; hit rate 0.85% among 310,000;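 active = fluorescence ratio B-score at or below minus 3 SD of library scores, with starting-brightness B-score within 2 SD, cut at about -4.2 in these data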;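 also: channel flux triggered by added potassium and thallium sulfate stimulus; B-score of peak minus minimum fluorescence over baseline after thallium stimulus; more negative B-score means stronger Kir2.1 block with less thallium influx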
Target sequence (P35561 whole entry, looked up): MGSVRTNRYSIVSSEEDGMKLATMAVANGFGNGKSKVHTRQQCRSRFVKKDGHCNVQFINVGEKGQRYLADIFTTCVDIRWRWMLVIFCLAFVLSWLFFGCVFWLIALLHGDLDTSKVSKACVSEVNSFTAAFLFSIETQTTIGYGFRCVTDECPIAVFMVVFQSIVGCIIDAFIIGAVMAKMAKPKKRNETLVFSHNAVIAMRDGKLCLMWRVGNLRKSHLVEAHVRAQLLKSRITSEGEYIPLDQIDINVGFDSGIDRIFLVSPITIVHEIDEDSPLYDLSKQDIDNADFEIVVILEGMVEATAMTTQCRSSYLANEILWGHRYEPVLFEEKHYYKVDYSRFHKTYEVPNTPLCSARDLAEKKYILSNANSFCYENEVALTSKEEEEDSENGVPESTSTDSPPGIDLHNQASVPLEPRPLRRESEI
MrgX1 PAM conf: human MrgX1 positive allosteric modulation, re-confirmation; activation (ratio percentage), % at 10 µM; hit rate 13% among 1,200; MrgX1-HEK293, Fluo-4 calcium fluorescence, FDSS; AID 602413; shares compounds with MrgX1 allo act;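 active = ratio at least 3 SD above the weak peptide control, stable starting fluorescence, no direct agonism earlier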;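 also: compound followed by low BAM8-22 agonist challenge near EC20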
MrgX1 antag conf: confirmation of human MrgX1 receptor antagonists; hit rate 19% among 2,300; remaining BAM8-22 calcium response % of control (hits give low values), % at 10 µM; MrgX1-HEK293, BAM8-22 calcium flux, Fluo-4; hits give low values; shares compounds with MrgX1 antag; AID 602420;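 active = remaining agonist calcium response no higher than 100% minus 3 SD of agonist-only control wells, with starting fluorescence near control levels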;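 also: agonist BAM8-22 given at a near maximal EC90 to ECmax level; peak minus minimum fluorescence divided by baseline after agonist addition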
HEK293 Ca flux: activity in parental HEK293 cells lacking MrgX1. shares compounds with MrgX1 antag. Fluo-4 calcium fluorescence, FDSS. fluorescence ratio F(max-min)/F0 at 10 µM. hit rate 2% among 4,000. AID 624111;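 active = duplicate-averaged calcium fluorescence ratio at least three times the standard deviation of buffer wells, a nonspecific response in parental cells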
HEK293 Ca counter: activity in parental HEK293 cells without MrgX1; hit rate 0.4% among 4,000; shares compounds with MrgX1 antag; parental HEK293 calcium flux, Fluo-4 fluorescence ratio; hits give high values; AID 624114; fluorescence ratio F(max-min)/F0 at 10 µM;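 active = calcium fluorescence ratio, averaged over duplicates, at least 3 SD of the buffer-well ratio, meaning a nonspecific response in receptor-free cells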;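 also: untransfected parental HEK293 lacking MrgX1 used as counterscreen for MrgX1 allosteric activators; fluorescence change taken during the second addition on a kinetic imager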
HEK293 Ca cntr2: counter-screen for MrgX1 activators: effect in parental HEK293 cells | shares compounds with MrgX1 antag | fluorescence ratio F(max-min)/F0 at 10 µM | hit rate 8.7% among 4,000 | Fluo-4 calcium fluorescence (FDSS); hits give high values;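 active = calcium fluorescence ratio at least three times the spread of buffer wells, meaning a non-specific response in parental cells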
A number is an active result; - = inactive; . = not tested or not shown.

SMILES	RGS4 act	MrgX1 antag	MrgX1 ag	MrgX1 allo act	RGS4 block	Kir21 inh	MrgX1 antag conf	HEK293 Ca flux	HEK293 Ca counter	HEK293 Ca cntr2	others
CC(C)(C)P(=O)(NCc1ccccc1)c1ccccc1 (stereo not given)	-	-	-	-	-	-	.	.	.	.
C(#CCN1CCOCC1)COCC#Cc1ccccc1	-	-	-	-	-	-	.	.	.	.
CN1CCc2nc3sc(C(=O)NC4CC4)c(N)c3cc2C1	-	-6.6	-	-	-	-	-	-	-	-
C=CCN1C(=O)NC(=O)C(Cc2ccc(OC)c(OC)c2)C1=O (stereo not given)	-	-4.8	-	-	-	-	-	-	-	-
C=CCOC(=O)C1=C(C)OC(N)=C(C#N)[C@@]12C(=O)N(CC(N)=O)c1ccccc12	-	-5.7	-	-	-	-	-	-	-	-
Cc1cc(N2C(=O)CC(N3CCC(n4c(=O)[nH]c5ccccc54)CC3)C2=O)no1 (stereo not given)	-	-5.4	-	-	-	-	-	-	-	-
CCCCCn1c(=O)c(C(=O)Nc2cccc(C)c2)c(O)c2ccccc21	-	-5.2	-	-	-	-	-	0.79	-	-
O=C1CN=C(c2cccc(Br)c2)c2cc(Br)ccc2N1	-	-	-	-	-	-	.	.	.	.
CCOC(=O)C1SC2(C(F)(F)F)CC1(O)c1c(C)cc(C)nc1O2 (stereo not given)	-	-7.8	-	-	-	-	-	-	-	-
COC(=O)C1=C(c2ccccc2)C[C@@H]2CC[C@H]1N2C(=O)NCc1ccccc1	-	-	-	-	-	-	.	.	.	.
CC(C)Nc1ccc(Nc2ccccc2)cc1	.	-5.1	-	-	.	.	-	-	-	-
Cn1c(=O)cc(OCCCC(=O)N2CCC3(CC2)OCCO3)c2ccccc21	-	-9.8	-	-	-	-	-	-	-	-
O=C(Nc1cccc(Cl)c1)c1c(O)c2c(n(Cc3ccco3)c1=O)CCCC2	-	-	-	-	-	-	.	.	.	.
COc1ccc(CN2CCN(Cc3ccccc3OC)CC2)cc1	-	-	-	-	-	-	.	.	.	.
CCCN1CCC[C@@H](c2cccc(O)c2)C1	.	-5.6	-	-	.	.	80%	-	-	-
CCCCn1c(O)c(C(C)=NCc2ccc(F)cc2)c(=O)[nH]c1=O	-	-	-	-	-	-	.	.	.	.
Nc1cc(N2CCNCC2)c([N+](=O)[O-])cc1Cl	-	-	-	-	-	-	.	.	.	.
Ic1ccccc1CN[C@@H]1C2CCN(CC2)[C@@H]1C(c1ccccc1)c1ccccc1	.	-15	-	-	.	.	5.6%	-	-	-
COC(=O)C1=C(c2cc3ccccc3o2)C[C@@H]2CC[C@H]1N2C(=O)NCc1ccc(F)cc1	-	-	-	7.9	-	-	.	-	-	-	MrgX1 PAM conf=-
Cc1cc2c(C(F)(F)F)cc(=O)oc2c2c1NCCC2	-	-	-	-	-	-	.	.	.	.
Cn1c(=O)cc(OCC(=O)N2CCC3(CC2)OCCO3)c2ccccc21	-	-	-	-	-	-	.	.	.	.
COC(=O)C1=C(c2ccccc2)C[C@@H]2CC[C@H]1N2C(=O)NCC1CC1	-	-4.8	-	-	-	-	-	-	-	-
CCOC(=O)c1c(/N=C/C2C(=O)NC(=S)NC2=O)sc2c1CCC2	-	-7.5	-	-	-	-	-	-	-	-
CCCCCCNC(=O)N[C@@H](Cc1ccc(O)cc1)C(=O)NCCC[C@H]1CN2C(=NC[C@H]2C)N1CC1CCC1	-	-	-	-	-	-	.	.	.	.
COc1cc(/C=C/c2nc3ccccc3c(=O)n2-c2ccccc2O)ccc1O	-	-9.3	-	-	-	-	-	-	-	47
SMILES	RGS4 act	MrgX1 antag	MrgX1 ag	MrgX1 allo act	RGS4 block	Kir21 inh	MrgX1 antag conf	HEK293 Ca flux	HEK293 Ca counter	HEK293 Ca cntr2	others
O=C(c1ccc2c3c(cccc13)CC2)C1CCCN(Cc2ncc[nH]2)C1 (stereo not given)	-	-4.7	-	-	-	-	-	-	-	-
CN1CCc2c([nH]c3ccccc23)C1	-	-	-	-	-	-	.	.	.	.
O=C(NCC(c1cccnc1)N1CCN(c2ccccc2F)CC1)Oc1ccccc1 (stereo not given)	-	-	-	-	-	-	.	.	.	.
Cc1ccc2c(CN3CC=C(c4ccccc4)CC3)cc(=O)oc2c1C	-	-	-	-	-	-	.	.	.	.
CCCCn1c(O)c(C(C)=NCCCN(CC)CC)c(=O)[nH]c1=O	-	-	-	-	-	-	.	.	.	.
O=C1CN=C(c2ccccc2)c2ccccc2N1	-	-7.3	-	-	-	-	-	-	-	-
S=C(NC1CCCCC1)N1CCC(c2cnc[nH]2)CC1	-	-	-	-	-	-	.	.	.	.
CCCCCn1c(=O)c(C(=O)Nc2cccc(C)n2)c(O)c2ccccc21	-	-	-	-	-	-	.	.	.	.
ClCCN1CCN(c2ccnc3cc(Cl)ccc23)CC1	-	-17	-	-	-	-	12%	-	-	-
N#CSCC(=O)N1c2ccccc2CCc2ccccc21	-	-	-	8.5	-	-6.8	.	-	-	-	MrgX1 PAM conf=-
COc1ccccc1CN1CCN(Cc2ccc(Cl)cc2)CC1	-	-5.3	-	-	-	-	-	-	-	-
OCC[n+]1c2ccccc2nc2ccc(N3CCOCC3)cc21	-	-	-	-	-	-	.	.	.	.
COc1ccc(N2CCN(C(CNC(=O)Oc3ccccc3)c3cccnc3)CC2)cc1 (stereo not given)	-	-6.9	-	-	-	-	-	-	-	-
CN1C(=O)CN=C(c2ccccc2Cl)c2cc(Br)ccc21	-	-	-	-	-	-	.	.	.	.
CCN1C[C@]2(COC)CC[C@H](OC)[C@@]34C1[C@]1(OCO[C@@]15C[C@H](OC)[C@H]1C[C@@H]3[C@@H]5[C@H]1OC)[C@@H](O)[C@H]24	.	-	-	-	.	.	.	.	.	.

Compound activity (PubChem)
